# Assay outcomes deposited in PubChem BioAssay by several laboratories.
# SF1 activator: SF-1 (human) activation; Q13285; CHO-K1 Gal4-SF-1 LBD luciferase reporter; % increase over DMSO SF-1-specific signal; activation, % at 10 µM; 65,000 compounds, 1.9% hits; AID 522;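 active = activation above the mean activation of all tested compounds plus 3 SD, cut at about 50% in these data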
#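 Material: CHO-K1 cells with Gal4–hSF-1 LBD chimera plus Gal4-driven luciferase / Input: 4,000 CHO-K1 cells per well / Incubation: compound exposure 20 h at 37 °C / Signal: luminescence read 15 min after SteadyLite luciferase reagent, after room-temperature equilibration / Read-out: percent activation versus DMSO / Benchmarks: DMSO negative control and −SF1 background wells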
# BAP1 block: human BAP1 deubiquitinase inhibition | Q92560 | calls only at 20 µM | 72,000 compounds, 0.48% hits | recombinant BAP1, Ub-AMC hydrolysis fluorescence kinetic; active compounds read low;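 active = activity remaining at or below 50% of control, provided the compound also passes the data quality filters; inactive = the rest, including low values that fail the filters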;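 note: 100% = DMSO wells rate and 0% = substrate alone blank rate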
# ERa SRC1 inh: blocks coactivator binding to human estrogen receptor alpha; P03372; TR-FRET ER-alpha LBD / SRC-1 peptide, estradiol-bound; inhibition, % at 25.6 µM; 86,000 compounds, 1.7% hits; AID 629; in the data active = inhibition above about 50%;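 note: 0% = receptor plus peptide control and 100% = peptide only without receptor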
# Target sequence (P03372 whole entry, looked up, the tested form may be a part): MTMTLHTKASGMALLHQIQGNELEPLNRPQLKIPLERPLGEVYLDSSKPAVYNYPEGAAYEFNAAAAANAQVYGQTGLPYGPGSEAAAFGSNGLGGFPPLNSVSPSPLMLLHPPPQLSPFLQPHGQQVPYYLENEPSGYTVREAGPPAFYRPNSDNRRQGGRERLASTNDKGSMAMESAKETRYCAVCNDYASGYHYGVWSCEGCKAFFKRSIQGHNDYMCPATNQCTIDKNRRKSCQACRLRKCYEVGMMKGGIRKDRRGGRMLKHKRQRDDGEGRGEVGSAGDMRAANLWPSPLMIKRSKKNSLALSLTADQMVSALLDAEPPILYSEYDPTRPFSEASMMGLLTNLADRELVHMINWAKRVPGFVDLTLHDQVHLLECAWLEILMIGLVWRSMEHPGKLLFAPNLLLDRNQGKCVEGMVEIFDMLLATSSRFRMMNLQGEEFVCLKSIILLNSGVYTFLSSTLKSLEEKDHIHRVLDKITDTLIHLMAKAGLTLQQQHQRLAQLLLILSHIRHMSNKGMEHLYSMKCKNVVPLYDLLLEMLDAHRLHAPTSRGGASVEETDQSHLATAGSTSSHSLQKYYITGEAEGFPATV
# ERb SRC1 inh: blocks coactivator binding to human estrogen receptor beta; inhibition, % at 25.6 µM; TR-FRET ER-beta LBD / SRC1-Cy5 peptide binding; receptor agonist-loaded with 1 µM estradiol; Q92731; AID 633; 86,000 compounds, 1.3% hits;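 active = compounds whose percent inhibition of the receptor-coactivator binding signal exceeds about 50% in the single-dose screen, limit read from the data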;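 note: 0% = receptor plus peptide wells without compound and 100% = peptide-only wells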
# ERa coact pot: enhances coactivator binding to human estrogen receptor alpha; TR-FRET ERalpha-LBD/SRC-Cy5 coactivator binding, 2 h; 100 = basal binding, no effect; 86,000 compounds, 1.3% hits; P03372; AID 639; coactivator binding (% of control), % at 25.6 µM; in the data active = activity above about 200%;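 note: binding measured in presence of low estradiol as agonist stimulus; 0% = peptide alone without receptor and 100% = receptor with peptide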
# RORA act: activates the human nuclear receptor RORA; 65,000 compounds, 1.5% hits; P35398; AID 560; activation, % at 10 µM; CHO-K1 Gal4-RORA LBD luciferase reporter, luminescence; percent increase over mock-subtracted basal signal;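 active = activation above the mean of all tested compounds plus 3 SD, cut at about 49% in these data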;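 note: 0% = DMSO-treated RORA cells and 100% = added signal equal to DMSO minus mock-transfected cells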
# Starred values were filed as active, the others as inactive; i = inactive; nt = no result given; [ ] = dose if it differs, or a comment. Most compounds without a hit are left out; they make up all but 5.1% or so of the library.
SMILES,SF1 activator,BAP1 block,ERa SRC1 inh,ERb SRC1 inh,ERa coact pot,RORA act
Cc1ccccc1Cn1c(=O)n(CCCC(=O)NCc2ccco2)c(=O)c2sccc21,nt,nt,2.6,11.9,79.6,nt
CC(Sc1ccccn1)C(=O)Nc1ccccc1 (configuration not stated),57.1*,i,-11.3,-6.7,86.8,33.7
O=c1c2c(sc3ccccc13)NCN(Cc1ccccc1)C2,nt,i,nt,nt,nt,nt
COC(=O)c1[nH]c2ccc(C)cc2c1NC(=O)CN1CCCc2ccccc21,1.1,i,77.3*[fluorescence artefact?],53.7*,72.7,-6.5
Cc1occc1C(=O)NCCCCNC(=O)c1ccoc1C,4.8,i,-5.6,-7.4,132.2,-20.1
COc1ccc2nc(C(=O)O)sc2c1,nt,i,nt,nt,nt,nt
C[C@]12CC[C@@H]3c4ccc(O)cc4[C@@H](O)C[C@H]3[C@@H]1CC[C@@H]2O,nt,nt,-0.2,12.4,530.4*,nt
Cc1cc(C(=O)CSc2nnc(-c3ccccc3F)o2)c(C)n1Cc1cccs1,-3.5,nt,6.0,20.3,309.5*,3.3
CCOc1ccc(C(=O)N2CCN=C2SC)cc1OCC,2.7,i,0.1,-5.4,100.3,-0.1
O=C(CSc1nnc(Nc2ccccc2)s1)NCc1ccco1,-17.1,i,-9.5,16.0,103.1,-12.4
CN1C(=O)c2c(sc3c2CCCC3)NC1c1ccccc1O (configuration not stated),30.0,nt,18.9,77.8*[fluorescence artefact?],60.9,17.5
Nc1c(S(=O)(=O)c2cccs2)c2nc3ccccc3nc2n1Cc1ccccc1,nt,nt,24.7,4.2,205.8*,nt
CCOC(=O)N1CCN(C(=O)c2ccc3c(c2)sc2nc(-c4ccccc4)cn23)CC1,109.5*,i,nt,nt,nt,61.5*
COc1ccc(C(=O)Nc2ccc3c(c2)OCCO3)cc1,nt,nt,-5.5,-7.0,99.2,nt
O=C(C(Sc1ccccc1)c1ccccc1)N1CCCCCC1 (configuration not stated),nt,i,nt,nt,nt,nt
CCN(CC)S(=O)(=O)c1ccc(Nc2nc3ccccc3n3nnnc23)cc1,49.4,i,84.6*[fluorescence artefact?],36.9,77.6,70.2*
CCN(CC)S(=O)(=O)c1ccc(NC(=O)Cn2c(=O)oc3ccccc32)cc1,12.1,nt,1.0,-7.5,102.4,14.0
O=C1CCCC(O)=C1C=Nc1ccc(O)cc1,55.8*,i,-25.0,-16.8,93.3,-3.7
O=C(Nc1nncs1)c1ccccc1I,nt,i,nt,nt,nt,nt
CN(CC(=O)NCCN1CCN(Cc2ccccc2)CC1)S(=O)(=O)c1cccc2nsnc12,1.0,i,3.6,5.4,764.1*[fluorescence artefact?],-6.3
CCOC(=O)c1c(NC(=O)c2ccc(C(=O)c3ccccc3)cc2)sc2c1CCCC2,nt,i,nt,nt,nt,nt
O=C(Nc1cnn(Cc2ccc(Cl)cc2Cl)c1)c1cc(-c2cccs2)on1,-4.9,i,51.2*[fluorescence artefact?],22.8,157.4,17.3
COc1ccccc1C(=O)Nc1ccc(N2CCN(S(C)(=O)=O)CC2)cc1,33.6,i,0.1,-3.8,101.9,41.1
O=C(Nc1ccc2sccc2c1)c1ccc(Cl)s1,59.7*,i,-0.9,22.2,125.7,34.2
Cc1cc(OCC(=O)Nc2sc3c(c2C(N)=O)CCC(C)C3)ccc1Cl (configuration not stated),nt,i,nt,nt,nt,nt
SMILES,SF1 activator,BAP1 block,ERa SRC1 inh,ERb SRC1 inh,ERa coact pot,RORA act
O=C1CCNc2cc3ccccc3cc21,5.1,i,82.2*[fluorescence artefact?],78.4*[fluorescence artefact?],21.3,-1.6
O=C1NCCCc2c1oc1ccc(O)cc21,2.9,i,0.3,8.4,101.1,-14.0
COc1ccc(NS(=O)(=O)c2cc(C(=O)Nc3ccc(Br)cc3)ccc2Br)cc1,nt,i,nt,nt,nt,nt
Cn1c(=O)c2cc(S(=O)(=O)NC(C(=O)N3CCCCCC3)c3ccccc3)ccc2n(C)c1=O (configuration not stated),31.0,i,-2.6,-5.7,122.1,16.3
COc1ccc(NC2OC(C(O)CO)C(O)C2O)cc1 (configuration not stated),nt,i,nt,nt,nt,nt
O=C1NCCCC2c3cc(O)c4ccccc4c3OC12N1CCCCC1 (configuration not stated),-4.1,i,43.0,54.5*,37.1,-12.5
CC(=O)c1c(COC(=O)c2cccnc2)nc2ccccc2[n+]1[O-],-4.3,i,65.4*[fluorescence artefact?],57.1*[fluorescence artefact?],51.6,-4.4
O=C(COc1ccc(F)cc1Br)N1CCc2ccccc21,51.2*,i,nt,nt,nt,29.8
CCc1nnc(NC(=O)CSc2nnc(-c3ccc(S(=O)(=O)N4CCCC4)cc3)n2CC)s1,nt,nt,16.1,53.6*[fluorescence artefact?],86.9,nt
Cc1nnc(SCC(=O)Nc2sc3c(c2C#N)CCCC3)s1,nt,i,nt,nt,nt,nt
CCOC(=O)c1sc(NC(=O)c2ccc(Cl)s2)cc1C,53.6*,i,26.6,12.0,121.2,78.2*
CCc1nc2oc3ccccc3c(=O)c2c(=O)n1-c1ccccc1,70.7*,i,0.7,-13.6,111.5,44.5
CCc1ccc(-c2ccc(C(=O)O)cc2)nc1,85.1*,i,9.8,-1.7,90.3,38.0
C=CCOC(=O)c1sc(NC(=O)c2ccco2)nc1C,92.6*,i,6.7,9.8,116.5,52.9*
COc1ccc(C(=O)Nc2ccc(Cl)c(Cl)c2)c(OC)n1,27.7,i,0.0,-5.4,111.9,52.4*
CCCCOc1ccc(C(=O)NCc2ccccn2)cc1,19.8,i,-36.5,-15.4,622.7*[fluorescence artefact?],14.3
COc1ccc(CNC(=O)c2cc3c(=O)n4ccccc4nc3n(Cc3ccco3)c2=N)cc1,-11.2,i,91.4*[fluorescence artefact?],57.3*[fluorescence artefact?],35.6,5.0
CC(=O)Nc1cc2c(cc1C(=O)c1ccccc1)OCCO2,-12.2,i,28.0,62.9*,66.8,-14.7
CCCc1cc(-n2ccnc2)n2c(nc3ccccc32)c1C#N,-7.0,i,66.3*,41.1,105.0,5.2
COc1cc(C2C(C(=O)OC3CCCCC3)=C(C)NC3=C2C(=O)CC(c2ccccc2)C3)cc(Br)c1O (configuration not stated),nt,i,nt,nt,nt,nt
CC(C)(C)NC(=O)Cc1ccc(S(=O)(=O)N2CCCC2)s1,nt,nt,57.9*[fluorescence artefact?],39.5,54.0,nt
CCn1cc(C(=O)Nc2ccccc2C(=O)OC)c(=O)c2ccc(C)nc21,17.9,i,-9.4,-3.4,98.7,-14.5
CC(C)c1cccc(C(C)C)c1NC(=O)C(C(C)C)N1C(=O)c2ccccc2C1=O (configuration not stated),nt,i,nt,nt,nt,nt
O=C1c2ccccc2NC(c2ccc(Br)cc2)N1c1ccc(Cl)cc1 (configuration not stated),nt,i,nt,nt,nt,nt
Cc1c(C(=O)N2CCOCC2)[nH]c2c1C(=O)CC(c1ccccc1Cl)C2 (configuration not stated),67.1*,nt,-14.6,4.3,91.4,45.1
O=C(CSc1nnc(-c2cccs2)n1-c1ccccc1)NCc1ccc2c(c1)OCO2,1.9,i,2.1,-1.6,119.8,-3.9
COc1ccc(/C=N/n2cc(-c3ccc(OC)cc3)nc2N)cc1,18.4,i,77.1*[fluorescence artefact?],23.0,36.6,2.4
